Source: ChEMBL document CHEMBL3580591, “Effect of Apigenin on Leishmania amazonensis Is Associated with Reactive Oxygen Species Production Followed by Mitochondrial Dysfunction” (J Nat Prod, 2015)
The source made the active and inactive calls. No cut-off for these calls is given here.

Legend:
Leishmania amazonensis [1] = assay: Antiparasitic activity against Leishmania amazonensis MHOM/BR/75/LTB0016 promastigotes assessed as inhibition of cellular proliferation incubated for 24 hrs by Neubauer chamber based assay; type: functional, organism-based
In short: (§1)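 Strain MHOM/BR/75/LTB0016 promastigotes were grown at 26 °C in Schneider medium (pH 7.2) with 10% heat-inactivated FCS, penicillin and streptomycin. They were seeded at 1.0 × 10^6 cells/mL with compound (3−96 μM) or DMSO vehicle (0.2% final) for 24 h at 26 °C. Density was counted in a Neubauer chamber. IC50 came from logarithmic regression. Mean ± SE of three experiments.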

Leishmania amazonensis [2] = assay: Antiparasitic activity against Leishmania amazonensis MHOM/BR/75/LTB0016 promastigotes assessed as inhibition of cellular proliferation at 96 uM incubated for 24 hrs by Neubauer chamber based assay; type: functional; details: MHOM/BR/75/LTB0016, 24 h; in short: as §1
Leishmania amazonensis [3] = assay: Antiparasitic activity against Leishmania amazonensis MHOM/BR/75/LTB0016 promastigotes assessed as inhibition of cellular proliferation incubated for 24 hrs by CFSE staining based flow cytometry; type: functional, organism-based
In short: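 Promastigotes (2.5 × 10^7 cells/mL) were washed in PBS and stained with 10 μM CFSE in PBS/0.1% albumin for 15 min at 26 °C. Staining was stopped with ice-cold medium. Cells were resuspended at 1.0 × 10^6 cells/mL with compound (3−96 μM) or 0.2% DMSO for 24 h at 26 °C. Fluorescence was read by flow cytometry. Histograms are representative of three experiments.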

Leishmania amazonensis [4] = assay: Antiparasitic activity against Leishmania amazonensis MHOM/BR/75/LTB0016 promastigotes assessed as inhibition of cellular proliferation incubated for 48 hrs by CFSE staining based flow cytometry; type: functional, organism-based; details: MHOM/BR/75/LTB0016, 48 h
Leishmania amazonensis [5] = assay: Induction of intracellular ROS generation in Leishmania amazonensis MHOM/BR/75/LTB0016 promastigotes incubated for 24 hrs by H2DCFDA dye based assay; type: functional, organism-based
In short: (§2)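 Promastigotes (5 × 10^6 cells/mL) were cultured 24 h at 26 °C with compound (3−96 μM) or vehicle, then resuspended in HBSS at 1 × 10^7 cells/mL. They were loaded with 20 μM H2DCFDA for 20 min at 26 °C and read by flow cytometry. Results are fold increase over control, mean ± SE of three experiments.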

Leishmania amazonensis [6] = assay: Induction of intracellular ROS generation in Leishmania amazonensis MHOM/BR/75/LTB0016 promastigotes at 96 uM incubated for 24 hrs by H2DCFDA dye based assay; type: functional; in short: as §2
Leishmania amazonensis [7] = assay: Antiparasitic activity against Leishmania amazonensis MHOM/BR/75/LTB0016 promastigotes assessed as inhibition of cellular proliferation at 96 uM incubated for 24 hrs in presence of 300 uM NAC by Neubauer chamber based assay; type: functional, organism-based
In short: (§3)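 Promastigotes were preincubated with GSH, GSSG or NAC (300 μM final, in PBS) and then grown 24 h at 26 °C in Schneider medium with 96 μM compound (in DMSO) or vehicle (0.2% DMSO). Proliferation was counted in a Neubauer chamber. Mean ± SE of three experiments.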

Leishmania amazonensis [8] = assay: Antiparasitic activity against Leishmania amazonensis MHOM/BR/75/LTB0016 promastigotes assessed as inhibition of cellular proliferation at 96 uM incubated for 24 hrs in presence of 300 uM GSH by Neubauer chamber based assay; type: functional, organism-based; in short: as §3
Leishmania amazonensis [9] = assay: Induction of intracellular ROS generation in Leishmania amazonensis MHOM/BR/75/LTB0016 promastigotes at 96 uM incubated for 24 hrs in presence of NAC by H2DCFDA dye based assay; type: functional, organism-based
In short: (§4)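 Cultures held GSH, GSSG or NAC (300 μM final, in PBS) together with 96 μM compound or 0.2% DMSO for 24 h at 26 °C in Schneider medium. Cells were then stained with H2DCFDA (20 μM, 20 min, 26 °C, in HBSS) and read by flow cytometry. Results are fold ROS increase versus control, mean ± SE of three experiments.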

Leishmania amazonensis [10] = assay: Induction of intracellular ROS generation in Leishmania amazonensis MHOM/BR/75/LTB0016 promastigotes at 96 uM incubated for 24 hrs in presence of GSH by H2DCFDA dye based assay; type: functional, organism-based; in short: as §4
Leishmania amazonensis [11] = assay: Antiparasitic activity against Leishmania amazonensis MHOM/BR/75/LTB0016 promastigotes assessed as inhibition of cellular proliferation at 96 uM incubated for 24 hrs in presence of 300 uM GSSG by Neubauer chamber based assay; type: functional, organism-based; in short: as §3
Leishmania amazonensis [12] = assay: Induction of intracellular ROS generation in Leishmania amazonensis MHOM/BR/75/LTB0016 promastigotes at 96 uM incubated for 24 hrs in presence of GSSG by H2DCFDA dye based assay; type: functional, organism-based; in short: as §4
Leishmania amazonensis [13] = assay: Induction of ultrastructural alterations in Leishmania amazonensis MHOM/BR/75/LTB0016 promastigotes assessed as extensive swelling of parasite mitochondria at 12 to 96 uM incubated for 24 hrs by transmission electron microscopy; type: functional, organism-based
In short: (§5)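 Promastigotes (5 × 10^6 cells/mL) were treated for 24 h at 26 °C in Schneider medium with compound at 12, 24 or 96 μM. They were fixed in 2.5% glutaraldehyde in 0.1 M cacodylate (pH 7.2) for 40 min and postfixed in 1% OsO4, 0.8% potassium ferricyanide and 2.5 mM CaCl2 for 20 min. Cells were acetone-dehydrated and resin-embedded. Ultrathin sections were stained with uranyl acetate and lead citrate and examined by transmission electron microscopy.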

Leishmania amazonensis [14] = assay: Induction of ultrastructural alterations in Leishmania amazonensis MHOM/BR/75/LTB0016 promastigotes assessed as inner mitochondrial membrane damage with washed-out matrix appearance and decreased matrix electron density at 12 to 96 uM incubated for 24 hrs by transmission electron microscopy; type: functional, organism-based; in short: as §5
Leishmania amazonensis [15] = assay: Induction of ultrastructural alterations in Leishmania amazonensis MHOM/BR/75/LTB0016 promastigotes assessed as concentric membrane structures formation inside organelle at 12 to 96 uM incubated for 24 hrs by transmission electron microscopy; type: functional, organism-based; in short: as §5
Leishmania amazonensis [16] = assay: Induction of ultrastructural alterations in Leishmania amazonensis MHOM/BR/75/LTB0016 promastigotes assessed as appearance of endoplasmic profiles surrounding cellular structures and cytosolic vacuolization at 12 uM incubated for 24 hrs by transmission electron microscopy; type: functional, organism-based; in short: as §5
Leishmania amazonensis [17] = assay: Induction of ultrastructural alterations in Leishmania amazonensis MHOM/BR/75/LTB0016 promastigotes assessed as washed-out appearance of mitochondria matrix and loss of cristae at 96 uM incubated for 24 hrs by transmission electron microscopy; type: functional, organism-based; in short: as §5
Leishmania amazonensis [18] = assay: Induction of membrane potential depolarization in Leishmania amazonensis MHOM/BR/75/LTB0016 promastigotes assessed as reduction in mitochondrial membrane potential incubated for 24 hrs by JC1 dye based fluorescence assay; type: functional, organism-based
In short: (§6)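 Promastigotes (5 × 10^6 cells/mL) were treated for 24 h with compound (3−96 μM) or 0.2% DMSO, then resuspended in HBSS at 1 × 10^7 cells/mL. They were stained with JC-1 (10 μg/mL, 10 min, 26 °C) and washed twice. Emission was read at 590 and 530 nm (excitation 480 nm), and the 590/530 ratio gives relative ΔΨm. FCCP 20 μM for 20 min served as positive control. Mean ± SE of three experiments.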

Leishmania amazonensis [19] = assay: Induction of membrane potential depolarization in Leishmania amazonensis MHOM/BR/75/LTB0016 promastigotes assessed as reduction in mitochondrial membrane potential at 96 uM incubated for 24 hrs by JC1 dye based fluorescence assay; type: functional; details: MHOM/BR/75/LTB0016, 24 h; in short: as §6
Leishmania amazonensis [20] = assay: Induction of ultrastructural alterations in Leishmania amazonensis MHOM/BR/75/LTB0016 promastigotes assessed as cytoplasmic vacuolization at 12 uM incubated for 24 hrs by transmission electron microscopy
Leishmania amazonensis [21] = assay: Induction of ultrastructural alterations in Leishmania amazonensis MHOM/BR/75/LTB0016 promastigotes assessed as rupture of trans-Golgi network at 24 uM incubated for 24 hrs by transmission electron microscopy
Leishmania amazonensis [22] = assay: Induction of membrane potential depolarization in Leishmania amazonensis MHOM/BR/75/LTB0016 promastigotes assessed as reduction in mitochondrial membrane potential at 20 uM incubated for 24 hrs by JC1 dye based fluorescence assay; details: MHOM/BR/75/LTB0016, 24 h, read-out: INH
Leishmania amazonensis [23] = assay: Induction of intracellular ROS generation in Leishmania amazonensis MHOM/BR/75/LTB0016 promastigotes at 96 uM incubated for 48 hrs by H2DCFDA dye based assay; type: functional
Leishmania braziliensis = assay: Induction of intracellular ROS generation in Leishmania braziliensis promastigotes at 500 uM incubated for 72 hrs by H2DCFDA dye based assay

O=c1cc(-c2ccc(O)cc2)oc2cc(O)cc(O)c12 [APIGENIN]
inhibition (Leishmania amazonensis [1]): Dose-dependent effect | IC50 (Leishmania amazonensis [1]; MHOM/BR/75/LTB0016, 24 h): 23.7 µM | inhibition at 96 µM (Leishmania amazonensis [2]): 75% | inhibition (Leishmania amazonensis [3]): Dose-dependent effect | IC50 (Leishmania amazonensis [4]): 31.4 µM | Activity (Leishmania amazonensis [5]): Dose-dependent effect | fold change (FC) (Leishmania amazonensis [6]): 2.9 | Activity (Leishmania amazonensis [7]): inactive | Activity (Leishmania amazonensis [8]): inactive | Activity (Leishmania amazonensis [9]): inactive | Activity (Leishmania amazonensis [10]): inactive | Activity (Leishmania amazonensis [11]): Active | Activity (Leishmania amazonensis [12]): Active | Activity (Leishmania amazonensis [13]): Active | Activity (Leishmania amazonensis [14]): Active | Activity (Leishmania amazonensis [15]): Active | Activity (Leishmania amazonensis [16]): Active | Activity (Leishmania amazonensis [17]): Active | Activity (Leishmania amazonensis [18]): Dose-dependent effect | inhibition at 96 µM (Leishmania amazonensis [19]): 78.3% | Activity (Leishmania amazonensis [20]): Active | Activity (Leishmania amazonensis [21]): Active

N#CC(C#N)=NNc1ccc(OC(F)(F)F)cc1
inhibition at 20 µM (Leishmania amazonensis [22]): 79.8%

O=c1c(O)c(-c2ccc(O)c(O)c2)oc2cc(O)cc(O)c12 [QUERCETIN]
fold change (FC) (Leishmania amazonensis [23]): 4.4

O=C(O[C@@H]1Cc2c(O)cc(O)cc2O[C@@H]1c1cc(O)c(O)c(O)c1)c1cc(O)c(O)c(O)c1 [EPIGALOCATECHIN GALLATE]
fold change (FC) (Leishmania braziliensis): 2.9
